Source: ChEMBL document CHEMBL2069229, “Terpenylated coumarins as SIRT1 activators isolated from Ailanthus altissima” (J Nat Prod, 2012)
Calls of active or inactive are those of the source. The rule behind the calls is not given here.

Experiments:
[1] = target: T1, NAD-dependent protein deacetylase sirtuin-1 (Homo sapiens) (UniProt Q96EB6); assay: Activation of SIRT1 expressed in HEK293 cells assessed as increase in enzyme deacetylation activity pre-incubated for 10 mins before addition of acetylated p53 peptide substrate and NAD+ by NAD+/NADH assay; type: cell-based
T1 sequence (whole entry): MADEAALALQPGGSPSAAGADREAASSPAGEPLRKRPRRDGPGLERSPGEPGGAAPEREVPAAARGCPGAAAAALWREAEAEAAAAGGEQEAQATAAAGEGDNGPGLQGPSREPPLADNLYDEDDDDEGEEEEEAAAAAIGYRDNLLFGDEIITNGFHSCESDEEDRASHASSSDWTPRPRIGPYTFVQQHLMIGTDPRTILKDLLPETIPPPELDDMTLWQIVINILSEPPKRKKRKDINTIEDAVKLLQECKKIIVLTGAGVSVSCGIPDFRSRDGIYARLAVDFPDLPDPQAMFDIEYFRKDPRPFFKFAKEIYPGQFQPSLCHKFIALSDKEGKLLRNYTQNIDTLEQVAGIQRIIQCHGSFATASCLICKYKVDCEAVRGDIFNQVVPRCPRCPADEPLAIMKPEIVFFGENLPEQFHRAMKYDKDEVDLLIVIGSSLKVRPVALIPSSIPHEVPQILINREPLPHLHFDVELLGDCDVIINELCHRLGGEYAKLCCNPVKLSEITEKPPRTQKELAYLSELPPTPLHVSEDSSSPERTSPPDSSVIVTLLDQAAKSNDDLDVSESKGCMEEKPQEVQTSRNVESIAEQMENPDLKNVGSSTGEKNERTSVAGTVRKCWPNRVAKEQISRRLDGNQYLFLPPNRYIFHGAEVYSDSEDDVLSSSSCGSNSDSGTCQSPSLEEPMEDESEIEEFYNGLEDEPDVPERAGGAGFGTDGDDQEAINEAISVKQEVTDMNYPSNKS
Summary of the method: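 Cell-free SIRT1 (0.1 U/mL) with 10 μM NAD+ and 20 μM Ac-p53 peptide in Tris/Cl pH 8.0, NaCl, KCl, MgCl2, BSA buffer. Enzyme–compound premix 10 min at room temperature, then 6 h at ambient temperature. Stopped with NAD/NADH recycling enzyme mix containing 1 mM nicotinamide; absorbance read after 2 h. DMSO and no-enzyme controls.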

[2] = target: T1, NAD-dependent protein deacetylase sirtuin-1 (Homo sapiens); assay: Activation of SIRT1 expressed in HEK293 cells assessed as increase in enzyme deacetylation activity at 10 uM using acetylated p53 substrate and NAD+ by bioluminescence assay; type: cell-based
Summary of the method: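 Enzyme–compound premix 10 min, then substrate/NAD+ added and run 2 h. Quenched with LDH reagent containing nicotinamide for 1 h. Read by luciferase/FMN-oxidoreductase/decanal luminescence within 15 min. DMSO reaction as positive control, no-enzyme as blank.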

[3] = target: T1, NAD-dependent protein deacetylase sirtuin-1 (Homo sapiens); assay: Activation of SIRT1 expressed in HEK293 cells assessed as increase in NAD to NADH ratio at 20 uM after 12 hrs by NAD+/NADH assay
[4] = target: T1, NAD-dependent protein deacetylase sirtuin-1 (Homo sapiens); assay: Activation of SIRT1 expressed in HEK293 cells assessed as reduction in p53 transcriptional activity incubated for 12 hrs by luciferase reporter gene assay; type: cell-based
Summary of the method: (§1)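 HEK293 cells in DMEM with 10% FBS, plated at 10^5 cells/well. After 24 h, PEI-transfected with PG13-luc (wt p53 sites), myc-p53, flag-SIRT1 and RSV-β-gal. Treated 24 h post-transfection for 12 h. Luciferase normalized to internal control. Triplicate experiments, mean ± SD.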

[5] = target: T1, NAD-dependent protein deacetylase sirtuin-1 (Homo sapiens); assay: Activation of SIRT1 expressed in HEK293 cells assessed as reduction in p53 transcriptional activity at 10 uM incubated for 12 hrs by luciferase reporter gene assay; type: cell-based; summary of the method: as §1

For `COc1cc2ccc(=O)oc2c(OC)c1OC[C@@H](O)[C@](C)(O)CC[C@H]1OC1(C)C`, the Activity [1] was “Dose-dependent effect”, the Activity [2] was “Active” and the Activity [3] was over 50%. The Activity [4] was “Dose-dependent effect” and the Activity [5] was “Active”.

In the case of `COc1cc2ccc(=O)oc2c(OC)c1OC[C@H](O)[C@@H](C)[C@@H]1O[C@H]1C=C(C)C`, the Activity [1] is reported as “Dose-dependent effect”, the Activity [2] is reported as “Active” and the Activity [3] is reported as over 50%. For the same compound, the Activity [4] was “Dose-dependent effect” and the Activity [5] was “Active”.

With `COc1cc2ccc(=O)oc2c(OC)c1OC/C=C(\C)CCC=C(C)C` the Activity [1] was “Dose-dependent effect”, the Activity [2] was “Active” and the Activity [3] was over 50%. For the same compound, the Activity [4] was “Dose-dependent effect” and the Activity [5] was “Active”.

In the case of `COc1cc2ccc(=O)oc2c(OC)c1OC[C@@H](O)[C@](C)(O)CCC=C(C)C`, the Activity [1] is reported as “Dose-dependent effect”, the Activity [2] is reported as “Active” and the Activity [3] is reported as over 50%. For the same compound, the Activity [4] was “Dose-dependent effect” and the Activity [5] was “Active”.
